Assay [1] in a line: inhibitors of TNFa-induced NFkB p65 translocation, primary screen, imaging, HUVEC, MLSMR starter and 10KST1 sets (AID 438;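 active = inhibition above 20% together with a positive visual image hit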;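 also: compound added about 3h40 before a 20 min TNFalpha stimulation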;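 as to inhibition: signal is the nuclear over cytoplasmic p65 intensity ratio per well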). The note with it: HUVEC TNFa-induced p65 nuclear translocation; cell count: measured here: nuclei count (cytotoxicity indicator), at 2.08 µM; inhibition: at 2 µM, stronger effect = higher value, 0% TNFa-plus-vehicle, 100% no-TNFa wells.
A short description of assay [2]: inhibitors of E-selectin induction by TNFa, primary screen, imaging, HUVEC, immunofluorescence, MLSMR starter and 10KST1 sets (AID 487;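 active = visually confirmed hit in the image check and inhibition above 20%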;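 as to inhibition: signal is fraction of cell area covered by stained E-selectin grains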;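 as to nuclei count: 100% = median nuclei count of all wells on the same plate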). The note with it: HUVEC TNFalpha-induced E-selectin immunofluorescence imaging, at 2 µM; inhibition: stronger effect = higher value; nuclei count: measured here: cell number, toxicity.
Assay [3] is described as follows: DUSP6 inhibitors restoring Erk phosphorylation by chemical complementation, primary imaging in DUSP6-transfected HeLa (AID 609;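 active = compounds giving at least 50% inhibition in the cell-based MKP-3 phosphatase rescue imaging test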;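 as to inhibition: phospho-Erk level distribution per well compared with pooled transfected vehicle control wells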). As to conditions: HeLa MKP-3 transfected, phospho-Erk imaging KS statistic, at 10 µM, cells stimulated with TPA for 15 min.
Assay [4] addresses Dual specificity protein phosphatase 6 (Homo sapiens) (UniProt Q16828). Described as above. As to conditions: HeLa MKP-3 transfected, phospho-Erk imaging KS statistic; at 10 µM; stronger effect = higher value; cells stimulated with TPA for 15 min.
Assay [5] has as its target Voltage-gated potassium channel subunit beta-2 (Rattus norvegicus) (UniProt P62483). The assay can be described thus: KvBeta enzyme negative modulators, primary screen, biochemical, NADPH fluorescence (AID 622;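 active = fluorescence slope higher than the sample average by over 3 SD, cut at about -0.22 in these data, passing the limit was not always enough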;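 also: slope of raw intensity against log time taken from 70 to 1610 s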). The note with it: recombinant KvBeta, 4-cyanobenzaldehyde reduction, at 10 µM, stronger effect = higher value.
The target is the same in assay [6]. The assay can be described thus: KvBeta positive modulators, primary screen, biochemical, NADPH fluorescence (AID 623;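 active = NADPH fluorescence slope more negative than the mean of all samples by about 3 SD, 99.7% confidence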;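 also: fluorescence intensity change per second fitted from 20 to 320 s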). As to conditions: Recombinant KvBeta, NADPH fluorescence decrease slope, 10 min; at 10 µM; stronger effect = lower value.
The target in assay [7] is Alpha-2C adrenergic receptor (Homo sapiens) (UniProt P18825). The assay can be described thus: modulators of alpha2C/GIRK thallium flux, primary screen, cell-based, HEK293 alpha2C/GIRK1/2 (AID 624).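 Also: slope of fluorescence ratio to pre-addition baseline per second over 15 to 24 s.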 As to conditions: thallium flux BTC fluorescence, at 10 µM, actives lie on both sides.
Alpha-2C adrenergic receptor (Homo sapiens), sequence (P18825 whole entry, looked up): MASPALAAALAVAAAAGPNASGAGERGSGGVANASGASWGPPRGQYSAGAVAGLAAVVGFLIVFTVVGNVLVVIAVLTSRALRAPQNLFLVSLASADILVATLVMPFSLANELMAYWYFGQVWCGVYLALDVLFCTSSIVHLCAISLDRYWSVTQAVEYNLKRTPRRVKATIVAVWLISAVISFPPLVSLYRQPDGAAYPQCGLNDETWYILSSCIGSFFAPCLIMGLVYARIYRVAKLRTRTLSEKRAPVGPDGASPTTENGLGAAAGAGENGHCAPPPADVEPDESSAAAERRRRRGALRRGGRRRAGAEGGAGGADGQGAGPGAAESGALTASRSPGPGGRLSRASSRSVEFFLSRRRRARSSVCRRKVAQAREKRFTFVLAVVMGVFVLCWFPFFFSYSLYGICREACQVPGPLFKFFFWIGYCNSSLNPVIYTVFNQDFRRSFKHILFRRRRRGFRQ
Assay [8] is described as follows: inhibitors of larval lipid processing in zebrafish, primary screen, whole organism, PED6 fluorescence, gall bladder and intestine (AID 686;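 active = a full or partial loss of lipid-probe fluorescence in the fish gall bladder, intestine or both, judged by eye; inactive = no fluorescence loss, or compound toxic to the fish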;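 also: larvae 5 to 7 days old with five fish per well; signal comes from phospholipase A2 cleavage of quenched PED6 carried via bile; overnight exposure to compound and PED6 before scoring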). As to conditions: Zebrafish larvae PED6 lipid processing, fluorescence scoring; screened at 20 µM (by protocol). Put shortly:
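Doses: 20 µM single dose. Test system: live zebrafish larvae aged 5-7 days, whole organism. Quantity: five larvae per well. Measured by: By-eye fluorescence microscopy. Reagent: ingested quenched lipid PED6 at 100 nM. Read-out: visual per-well fluorescence inhibition score. Times: overnight exposure of larvae to compound plus PED6.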

Assay [9] in a line: inhibitors of Chlamydomonas gravitaxis, primary screen, whole organism, Chlamydomonas reinhardtii, WT vs cilia-less mutant, absorbance, 96-well (AID 463189;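 active = inhibition at or above 50% relative to wild type and mutant plate controls; inactive = inhibition below 50%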;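 also: 0% = wild type cc124 cells in DMSO and 100% = ciliumless bld1 mutant cells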). As to conditions: OD600 absorbance, 2 days, at 10 µM, stronger effect = higher value.
The mark [10] stands for this setting: measured here: cell density z-score.
Where [11] appears, read: measured here: nuclear c-Myc green intensity z-score.
[12] abbreviates: measured here: nuclear pErk red intensity z-score, stronger effect = higher value.

This note sets out measurements from PubChem BioAssay.

The source made the active and inactive calls.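 The calls were made as follows, unless noted: active = fluorescence slope after compound addition differing from the mean of all screened samples at 99.7% confidence, in either direction; inactive = the rest.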

Voltage-gated potassium channel subunit beta-2 (Rattus norvegicus), sequence (P62483 whole entry, looked up): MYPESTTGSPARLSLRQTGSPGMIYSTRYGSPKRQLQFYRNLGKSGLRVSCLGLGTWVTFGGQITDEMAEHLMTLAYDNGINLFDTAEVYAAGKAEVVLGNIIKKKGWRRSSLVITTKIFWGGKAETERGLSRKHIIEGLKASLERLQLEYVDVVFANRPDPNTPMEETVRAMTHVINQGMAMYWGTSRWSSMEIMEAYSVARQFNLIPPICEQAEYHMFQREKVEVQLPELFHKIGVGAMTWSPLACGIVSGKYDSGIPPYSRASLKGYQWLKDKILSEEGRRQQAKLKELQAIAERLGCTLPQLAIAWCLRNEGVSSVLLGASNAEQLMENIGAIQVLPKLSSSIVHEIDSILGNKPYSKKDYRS
Dual specificity protein phosphatase 6 (Homo sapiens), sequence (Q16828 whole entry, looked up): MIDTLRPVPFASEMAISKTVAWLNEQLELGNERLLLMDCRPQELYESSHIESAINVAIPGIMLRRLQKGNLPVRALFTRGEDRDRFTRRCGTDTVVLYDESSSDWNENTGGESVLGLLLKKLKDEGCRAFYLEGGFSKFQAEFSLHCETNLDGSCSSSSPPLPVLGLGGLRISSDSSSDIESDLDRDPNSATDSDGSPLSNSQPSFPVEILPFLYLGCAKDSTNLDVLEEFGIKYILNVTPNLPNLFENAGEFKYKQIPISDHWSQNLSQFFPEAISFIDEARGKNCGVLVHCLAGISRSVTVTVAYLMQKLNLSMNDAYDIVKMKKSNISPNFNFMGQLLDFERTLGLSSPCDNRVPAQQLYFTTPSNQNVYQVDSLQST

In general, inhibition refers to the relative decrease from the control value, in per cent. As to `CC(=O)Nc1cnc2ccccc2n1`, the cell count in assay [1] was found to be 626. Also, the inhibition in [1] was -12.5% (inactive); in [2] it was 17.9% (inactive); in [4], -6.06% (inactive); in assay [9], -0.95% (inactive). Besides, the nuclei count in assay [2] worked out at 160%. Moreover, the z-score in assay [3] (setting [10]) was -0.876; in [3] (setting [11]), 0.21; in assay [3] (setting [12]) it was 0.164. In assay [5], the fluorescence slope was -0.397 (inactive). Moreover, in assay [6], the NADPH fluorescence slope is -5.9e-05 (inactive). Also, the slope in [7] is 0.00508 (inactive). The outcome in assay [8] was “inactive; toxic”.
Turning to `Nc1ccc2oc3ncccc3c(=O)c2c1`, the cell count in assay [1] turned out to be 518. The inhibition in assay [1] was -0.6% (inactive); in [2], -52.6% (inactive); in [4], 22.3% (inactive); in assay [9], -10.9% (inactive). In [2], this molecule registered a nuclei count of 172%. In addition, the z-score is 1.1 in assay [3] (setting [10]), -0.546 in [3] (setting [11]) and -0.617 in assay [3] (setting [12]). In addition, in [5], the fluorescence slope is -0.511 (inactive). The NADPH fluorescence slope in [6] is -2.4e-05 (inactive). In assay [7], the slope was 0.00436 (inactive). Further, the result in assay [8] was inactive.
In the case of `CCOc1cc2nc(-c3ccc(OC)c(OC)c3)nc(N3CCOCC3)c2cc1OC`, the cell count in assay [1] is 497. The inhibition in assay [1] was -26.2% (inactive); in assay [2], -85% (inactive); in [4], 20.9% (inactive); in [9], 84.6% (active). The nuclei count in assay [2] stood at 151%. Besides, the z-score in assay [3] (setting [10]) was -0.0989; in assay [3] (setting [11]), -1.76; in [3] (setting [12]), -2.63. In addition, the fluorescence slope in [5] was -0.455 (inactive). Besides, in assay [6], the NADPH fluorescence slope was -1.4e-05 (inactive). Further, in assay [7], the slope is 0.00555 (inactive). In assay [8], the outcome was “inactive; toxic”.
Consider `CCC1(C)Cc2c(sc3c2c(=O)n(C)c2nnc(SCc4ccc5c(c4)OCO5)n32)CO1` (stereo unspecified), for which the cell count in assay [1] was found to be 497. The inhibition is -11% (inactive) in assay [1], 34% (inactive) in assay [2], 22.3% (inactive) in assay [4] and 46.1% (inactive) in assay [9]. The same molecule yielded a nuclei count in assay [2] of 98.6%. The z-score in [3] (setting [10]) is 1.16; in assay [3] (setting [11]), 0.737; in assay [3] (setting [12]), -1.44. Further, in [5], the fluorescence slope is -0.418 (inactive). In addition, the NADPH fluorescence slope in [6] is 9.4e-07 (inactive). The slope in assay [7] was 0.00552 (inactive). Also, in assay [8], the outcome was inactive.
In the case of `Clc1ccc2[nH]c3c(NCCCN4CCOCC4)ncnc3c2c1`, in [1], the cell count came to 471. Besides, the inhibition in [1] is -7.1% (inactive); in assay [2] it was -31.4% (inactive); in assay [4] it was -13.3% (inactive); in [9], -7.19% (inactive). In addition, the nuclei count in assay [2] is 102%. The z-score is -0.293 in [3] (setting [10]), -0.352 in assay [3] (setting [11]) and 1.38 in [3] (setting [12]). Moreover, the fluorescence slope in assay [5] was -0.52 (inactive). For the same molecule, the NADPH fluorescence slope in assay [6] was 6.4e-06 (inactive). Further, the slope in assay [7] is 0.00501 (inactive). Further, the molecule was called inactive in assay [8].
Turning to `COc1ccc(OCC(O)Cn2c(Nc3cccc(C)c3)nc3c2c(=O)n(C)c(=O)n3C)cc1` (stereo unspecified), the cell count in assay [1] worked out at 514. The inhibition in assay [1] is -0.2% (inactive); in assay [2], -160% (inactive); in assay [4] it was 26.3% (inactive); in assay [9], 7.54% (inactive). This molecule gave a nuclei count in assay [2] of 139%. Further, the values for the z-score in [3] (setting [10]), in assay [3] (setting [11]) and in [3] (setting [12]) were 1.7, -1.51 and -0.035, respectively. In assay [5], the fluorescence slope was -0.541 (inactive). Further, the NADPH fluorescence slope in assay [6] was -3.3e-05 (inactive). Also, in [7], the slope was 0.00591 (inactive). Besides, in assay [8], the result was inactive.
As to `COc1cccc(-c2nc(N3CCCCC3)c3ccccc3n2)c1O`, in [1], the cell count was 528. For the same molecule, the inhibition in assay [1] is 1.2% (inactive); in [2], -31.1% (inactive); in assay [4] it was 1.6e-07% (inactive); in assay [9], 15% (inactive). Besides, in assay [2], the nuclei count amounted to 142%. The z-score in assay [3] (setting [10]) was 1.81; in assay [3] (setting [11]) it was 0.268; in assay [3] (setting [12]), -0.772. For the same molecule, the fluorescence slope in assay [5] was -0.405 (inactive). Also, in [6], the NADPH fluorescence slope is -3.2e-05 (inactive). In [7], the slope is 0.0042 (inactive). For the same molecule, the result in [8] was inactive.
